Experimental data as given in ChEMBL document CHEMBL1177882, “Novel bisstyryl derivatives of bakuchiol: targeting oral cavity pathogens” (2010).
In brackets after ≈: the same amount, converted by molar mass. Activity calls are given as the source filed them. The calls are words filed in the database; no cut-off is given here.

Key:
[1] = system: Porphyromonas gingivalis; assay: Antibacterial activity against Porphyromonas gingivalis ATCC 33277 after 48 hrs by broth microdilution method; type: functional; settings: ATCC 33277, 48 h
Summary of the method: (§1)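 Broth microdilution MIC for obligate anaerobes, run in their growth media (Wilkins–Chalgren for F. nucleatum and P. intermedia; supplemented Todd Hewitt broth for P. gingivalis). Inoculum suspended in Brucella broth, final 5 × 10^6 cfu/ml. Twofold dilutions, final 0.12–128 µg/ml. Incubated anaerobically (90% N2/5% H2/5% CO2) at 37 °C for 48 h; MIC is the lowest concentration without turbidity.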

[2] = system: Actinomyces viscosus; assay: Antibacterial activity against Actinomyces viscosus ATCC 15987 after 48 hrs by broth microdilution method; type: functional; settings: ATCC 15987, 48 h
[3] = system: Actinomyces viscosus; assay: Antibacterial activity against Actinomyces viscosus ATCC 15987 after 24 hrs by broth microdilution method; settings: ATCC 15987, 24 h
[4] = system: Streptococcus sanguinis; assay: Antibacterial activity against Streptococcus sanguinis ATCC 10556 after 48 hrs by broth microdilution method; type: functional; settings: ATCC 10556, 48 h
[5] = system: Prevotella intermedia; assay: Antibacterial activity against Prevotella intermedia ATCC 25611 after 48 hrs by broth microdilution method; type: functional; settings: ATCC 25611, 48 h; summary of the method: as §1
[6] = system: Fusobacterium nucleatum; assay: Antibacterial activity against Fusobacterium nucleatum ATCC 10953 after 48 hrs by broth microdilution method; type: functional; settings: ATCC 10953, 48 h; summary of the method: as §1
[7] = system: Streptococcus sanguinis; assay: Antibacterial activity against Streptococcus sanguinis ATCC 10556 after 24 hrs by broth microdilution method; settings: ATCC 10556, 24 h
[8] = system: Streptococcus mutans; assay: Antibacterial activity against Streptococcus mutans ATCC 25175 after 24 hrs by broth microdilution method; settings: ATCC 25175, 24 h
[9] = system: Streptococcus mutans; assay: Antibacterial activity against Streptococcus mutans ATCC 25175 after 48 hrs by broth microdilution method; type: functional; settings: ATCC 25175, 48 h
[10] = system: Streptococcus mutans; assay: Antibacterial activity against Streptococcus mutans ATCC 25175 assessed as 280 nm absorbing material release at 2 time MIC after 60 mins by spectrophotometric analysis; type: functional, organism-based
Summary of the method: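 S. mutans prepared in 50 mmol/l phosphate pH 7.1 (~1 × 10^9 cfu/ml) was exposed to compound at 2 × MIC for 60 min at 37 °C. Supernatant taken after centrifugation (10,000 g, 10 min) and read at A280. Release is expressed as % of a total-release control made by lysozyme treatment (100 µg/ml, 60 min, 37 °C) plus sonication.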

[11] = system: Streptococcus mutans; assay: Antibacterial activity against Streptococcus mutans ATCC 25175 assessed as inhibition of biofilm formation after 18 hrs; type: functional
Summary of the method: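 Single-species S. mutans biofilm grown in flat-bottom polystyrene wells, BHI with 2% sucrose, 6 × 10^7 cfu/ml final, compound twofold 0.12–128 µg/ml, 18 h at 37 °C in 5% CO2. Wells rinsed with PBS pH 7.2, methanol-fixed, stained with 0.1% crystal violet, eluted in 95% ethanol, A595 read. % inhibition relative to untreated control; MBIC50 is the lowest concentration giving ≥50% inhibition.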

[12] = system: Streptococcus mutans; assay: Antibacterial activity against Streptococcus mutans ATCC 25175 assessed as increase of cell membrane permeability at 2 time MIC after 60 mins propidium iodide staining by flow cytometry; type: functional, organism-based
Summary of the method: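 Overnight BHI culture of S. mutans washed into 50 mmol/l sodium phosphate pH 7.1 (~1 × 10^9 cfu/ml), diluted 1:20 into buffer with compound at 2 × MIC. Incubated 60 min at room temperature; aliquots diluted in buffer and stained with propidium iodide at 10 µg/ml final on ice. The percentage of PI-stained cells was measured by flow cytometry.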

[13] = system: Streptococcus mutans; assay: Antibacterial activity against Streptococcus mutans ATCC 25175 assessed as decrease in cell viability at 2 time MIC after 60 mins by serial dilution method relative to control; type: functional
Summary of the method: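 S. mutans suspension from an 18 h culture (~1 × 10^9 cfu/ml) diluted 1:20 into phosphate buffer containing compound at 2 × MIC. Incubated 60 min at 37 °C, then serially diluted in saline and plated on BHI agar. Colonies counted after 48 h at 37 °C in 5% CO2; viability given as CFU/ml relative to untreated cells.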

[14] = system: Prevotella intermedia; assay: Ratio of compound MIC to bakuchiol MIC for Prevotella intermedia ATCC 25611; type: functional
[15] = system: Streptococcus sanguinis; assay: Ratio of compound MIC to bakuchiol MIC for Streptococcus sanguinis ATCC 10556; type: functional
[16] = system: Actinomyces viscosus; assay: Ratio of compound MIC to bakuchiol MIC for Actinomyces viscosus ATCC 15987; type: functional
[17] = system: Fusobacterium nucleatum; assay: Ratio of compound MIC to bakuchiol MIC for sFusobacterium nucleatum ATCC 10953; type: functional
[18] = system: Porphyromonas gingivalis; assay: Ratio of compound MIC to bakuchiol MIC for Porphyromonas gingivalis ATCC 33277; type: functional
[19] = system: Streptococcus mutans; assay: Ratio of compound MIC to bakuchiol MIC for Streptococcus mutans ATCC 25175; type: functional

Structure (SMILES)	MBC [1] [µg/mL]	MIC [1] [µg/mL]	MBC [2] [µg/mL]	MIC [3] [µg/mL]	MBC [4] [µg/mL]	MBC [5] [µg/mL]	MIC [5] [µg/mL]	MBC [6] [µg/mL]	MIC [6] [µg/mL]	MIC [7] [µg/mL]	MIC [8] [µg/mL]	MBC [9] [µg/mL]	MBIC50 [11] [µg/mL]	other results
CC(C)=CCC[C@@](C)(/C=C/c1ccc(N)cc1)/C=C/c1ccc(O)cc1	2 (≈ 5.76 µM)	1 (≈ 2.88 µM)	2 (≈ 5.76 µM)	2 (≈ 5.76 µM)	4 (≈ 11.5 µM)	4 (≈ 11.5 µM)	2 (≈ 5.76 µM)	> 128	> 128	2 (≈ 5.76 µM)	2 (≈ 5.76 µM)	4 (≈ 11.5 µM)	–	–
C=C[C@@](C)(/C=C/c1ccc(O)cc1)CCC=C(C)C [BAKUCHIOL]	1 (≈ 3.9 µM)	1 (≈ 3.9 µM)	2 (≈ 7.8 µM)	1 (≈ 3.9 µM)	2 (≈ 7.8 µM)	2 (≈ 7.8 µM)	1 (≈ 3.9 µM)	64 (≈ 250 µM)	32 (≈ 125 µM)	1 (≈ 3.9 µM)	1 (≈ 3.9 µM)	2 (≈ 7.8 µM)	4	Activity [10]: Active; Activity [12]: Active; Activity [13]: >80%
COc1ccc(/C=C/[C@@](C)(/C=C/c2ccc(O)cc2)CCC=C(C)C)cc1C=O	2 (≈ 5.12 µM)	2 (≈ 5.12 µM)	32 (≈ 81.9 µM)	16 (≈ 41 µM)	32 (≈ 81.9 µM)	32 (≈ 81.9 µM)	16 (≈ 41 µM)	> 128	> 128	16 (≈ 41 µM)	16 (≈ 41 µM)	16 (≈ 41 µM)	–	–
COc1ccc(/C=C/[C@@](C)(/C=C/c2ccc(O)cc2)CCC=C(C)C)cc1	1 (≈ 2.76 µM)	0.5 (≈ 1.38 µM)	2 (≈ 5.52 µM)	2 (≈ 5.52 µM)	2 (≈ 5.52 µM)	4 (≈ 11 µM)	2 (≈ 5.52 µM)	8 (≈ 22.1 µM)	8 (≈ 22.1 µM)	2 (≈ 5.52 µM)	1 (≈ 2.76 µM)	2 (≈ 5.52 µM)	2	Ratio [14]: 2; Ratio [15]: 2; Ratio [16]: 2; Activity [10]: Active; Ratio [17]: 0.25; Activity [12]: Active; Ratio [18]: 2; Ratio [19]: 2; Activity [13]: >80%
CC[C@](C)(CCCC(C)C)CCc1ccc(O)cc1	2 (≈ 7.62 µM)	1 (≈ 3.81 µM)	4 (≈ 15.2 µM)	2 (≈ 7.62 µM)	2 (≈ 7.62 µM)	4 (≈ 15.2 µM)	2 (≈ 7.62 µM)	> 128	> 128	1 (≈ 3.81 µM)	2 (≈ 7.62 µM)	4 (≈ 15.2 µM)	4	–
CCCOc1ccc(/C=C/[C@@](C)(/C=C/c2ccc(O)cc2)CCC=C(C)C)cc1Cl	4 (≈ 9.41 µM)	4 (≈ 9.41 µM)	64 (≈ 151 µM)	32 (≈ 75.3 µM)	32 (≈ 75.3 µM)	32 (≈ 75.3 µM)	16 (≈ 37.6 µM)	128 (≈ 301 µM)	64 (≈ 151 µM)	16 (≈ 37.6 µM)	32 (≈ 75.3 µM)	8 (≈ 18.8 µM)	–	–
C=C[C@@](C)(/C=C/c1ccc(OC(C)=O)cc1)CCC=C(C)C [ACETYLBAKUCHIOL]	8 (≈ 26.8 µM)	8 (≈ 26.8 µM)	64 (≈ 214 µM)	32 (≈ 107 µM)	16 (≈ 53.6 µM)	64 (≈ 214 µM)	64 (≈ 214 µM)	> 128	> 128	16 (≈ 53.6 µM)	128 (≈ 429 µM)	> 128	–	–
COc1ccccc1/C=C/[C@@](C)(/C=C/c1ccc(O)cc1)CCC=C(C)C	2 (≈ 5.52 µM)	1 (≈ 2.76 µM)	4 (≈ 11 µM)	2 (≈ 5.52 µM)	4 (≈ 11 µM)	4 (≈ 11 µM)	2 (≈ 5.52 µM)	32 (≈ 88.3 µM)	16 (≈ 44.1 µM)	2 (≈ 5.52 µM)	4 (≈ 11 µM)	8 (≈ 22.1 µM)	8	–
C=C[C@@](C)(/C=C/c1ccc(O)cc1)CCC1OC1(C)C (stereo partly drawn)	64 (≈ 235 µM)	32 (≈ 117 µM)	128 (≈ 470 µM)	64 (≈ 235 µM)	> 128	128 (≈ 470 µM)	64 (≈ 235 µM)	> 128	> 128	128 (≈ 470 µM)	128 (≈ 470 µM)	> 128	–	–
C=C[C@@](C)(/C=C/c1ccc(O)cc1)CC/C=C(/C)C=O	16 (≈ 59.2 µM)	16 (≈ 59.2 µM)	64 (≈ 237 µM)	32 (≈ 118 µM)	64 (≈ 237 µM)	64 (≈ 237 µM)	32 (≈ 118 µM)	64 (≈ 237 µM)	32 (≈ 118 µM)	32 (≈ 118 µM)	64 (≈ 237 µM)	128 (≈ 473 µM)	–	–
C=C[C@@](C)(/C=C/c1ccc(O)c(N)c1)CCC=C(C)C	4 (≈ 14.7 µM)	2 (≈ 7.37 µM)	32 (≈ 118 µM)	16 (≈ 59 µM)	32 (≈ 118 µM)	32 (≈ 118 µM)	16 (≈ 59 µM)	64 (≈ 236 µM)	32 (≈ 118 µM)	16 (≈ 59 µM)	16 (≈ 59 µM)	32 (≈ 118 µM)	–	–
COc1ccc(/C=C/[C@](C)(/C=C/c2ccc(O)cc2)CCC=C(C)C)cc1	0.5 (≈ 1.38 µM)	0.25 (≈ 0.69 µM)	1 (≈ 2.76 µM)	0.5 (≈ 1.38 µM)	1 (≈ 2.76 µM)	1 (≈ 2.76 µM)	0.5 (≈ 1.38 µM)	32 (≈ 88.3 µM)	16 (≈ 44.1 µM)	0.5 (≈ 1.38 µM)	0.5 (≈ 1.38 µM)	1 (≈ 2.76 µM)	1	Ratio [14]: 2; Ratio [15]: 2; Ratio [16]: 2; Activity [10]: Active; Ratio [17]: 2; Activity [12]: Active; Ratio [18]: 2; Ratio [19]: 2; Activity [13]: >80%
CC(C)=CCCC(C)(/C=C/c1ccc(O)cc1)/C=C/c1ccc(O)cc1	1 (≈ 2.87 µM)	0.25 (≈ 0.717 µM)	1 (≈ 2.87 µM)	0.5 (≈ 1.43 µM)	1 (≈ 2.87 µM)	1 (≈ 2.87 µM)	0.25 (≈ 0.717 µM)	> 128	> 128	0.25 (≈ 0.717 µM)	0.5 (≈ 1.43 µM)	1 (≈ 2.87 µM)	1	Activity [10]: Active; Activity [12]: Active; Activity [13]: >80%
COc1ccc(/C=C/[C@@](C)(/C=C/c2ccc(O)cc2)CCC=C(C)C)cc1CO	4 (≈ 10.2 µM)	2 (≈ 5.1 µM)	8 (≈ 20.4 µM)	4 (≈ 10.2 µM)	8 (≈ 20.4 µM)	4 (≈ 10.2 µM)	2 (≈ 5.1 µM)	> 128	> 128	4 (≈ 10.2 µM)	4 (≈ 10.2 µM)	4 (≈ 10.2 µM)	8	–
C=C[C@@](C)(/C=C/c1ccc(O)c([N+](=O)[O-])c1)CCC=C(C)C	32 (≈ 106 µM)	32 (≈ 106 µM)	> 128	128 (≈ 425 µM)	> 128	128 (≈ 425 µM)	64 (≈ 212 µM)	> 128	> 128	128 (≈ 425 µM)	64 (≈ 212 µM)	128 (≈ 425 µM)	–	–
Oc1cc(Cl)ccc1Oc1ccc(Cl)cc1Cl [TRICLOSAN]	2 (≈ 6.91 µM)	2 (≈ 6.91 µM)	8 (≈ 27.6 µM)	4 (≈ 13.8 µM)	4 (≈ 13.8 µM)	1 (≈ 3.45 µM)	1 (≈ 3.45 µM)	2 (≈ 6.91 µM)	2 (≈ 6.91 µM)	4 (≈ 13.8 µM)	4 (≈ 13.8 µM)	8 (≈ 27.6 µM)	–	–
C=C[C@@](C)(/C=C/c1ccc(OC)cc1)CCC=C(C)C	32 (≈ 118 µM)	32 (≈ 118 µM)	> 128	> 128	> 128	> 128	> 128	> 128	> 128	> 128	> 128	> 128	–	Activity [10]: Active; Activity [12]: Active; Activity [13]: inactive
